Test results from publication PMC3034256 (Chemistry & biology, 2011).

Key:
Cdc14A = biological target: T1, Cdc14A (Homo sapiens, UniProt Q9UNH5); assay: PTP-catalyzed pNPP hydrolysis, Cdc14A; assay type: biochemical
T1 sequence (Q9UNH5 1-594): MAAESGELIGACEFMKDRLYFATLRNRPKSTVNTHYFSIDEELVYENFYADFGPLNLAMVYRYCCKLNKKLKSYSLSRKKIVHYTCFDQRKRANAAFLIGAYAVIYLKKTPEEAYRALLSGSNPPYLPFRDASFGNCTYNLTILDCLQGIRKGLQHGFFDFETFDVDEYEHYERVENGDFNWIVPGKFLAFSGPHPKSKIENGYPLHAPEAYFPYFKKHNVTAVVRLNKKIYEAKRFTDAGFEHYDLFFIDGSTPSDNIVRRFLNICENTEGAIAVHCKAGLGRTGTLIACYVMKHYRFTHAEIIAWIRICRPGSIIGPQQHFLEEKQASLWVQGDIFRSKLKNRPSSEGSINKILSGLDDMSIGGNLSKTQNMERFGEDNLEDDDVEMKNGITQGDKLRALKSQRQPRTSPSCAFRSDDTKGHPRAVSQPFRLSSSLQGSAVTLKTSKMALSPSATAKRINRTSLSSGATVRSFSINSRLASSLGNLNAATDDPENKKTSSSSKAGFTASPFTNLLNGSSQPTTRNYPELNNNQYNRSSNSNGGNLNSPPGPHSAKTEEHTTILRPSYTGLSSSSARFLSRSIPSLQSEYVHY
Outline: (§1)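 pNPP hydrolysis was run at 25 °C in 50 mM 3,3-dimethylglutarate, pH 7.0, 1 mM EDTA, ionic strength 0.15 M (NaCl). pNPP was fixed at each enzyme's experimentally determined Km, and reactions were started with enzyme. They were quenched with NaOH and corrected with no-enzyme controls. p-Nitrophenol was read at 405 nm. IC50 was fitted from AI/A0 = IC50/(IC50+[I]).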

SHP1 = SHP1 (Homo sapiens, UniProt P29350); assay: PTP-catalyzed pNPP hydrolysis, SHP1; assay type: biochemical
SHP1, sequence (P29350 whole entry): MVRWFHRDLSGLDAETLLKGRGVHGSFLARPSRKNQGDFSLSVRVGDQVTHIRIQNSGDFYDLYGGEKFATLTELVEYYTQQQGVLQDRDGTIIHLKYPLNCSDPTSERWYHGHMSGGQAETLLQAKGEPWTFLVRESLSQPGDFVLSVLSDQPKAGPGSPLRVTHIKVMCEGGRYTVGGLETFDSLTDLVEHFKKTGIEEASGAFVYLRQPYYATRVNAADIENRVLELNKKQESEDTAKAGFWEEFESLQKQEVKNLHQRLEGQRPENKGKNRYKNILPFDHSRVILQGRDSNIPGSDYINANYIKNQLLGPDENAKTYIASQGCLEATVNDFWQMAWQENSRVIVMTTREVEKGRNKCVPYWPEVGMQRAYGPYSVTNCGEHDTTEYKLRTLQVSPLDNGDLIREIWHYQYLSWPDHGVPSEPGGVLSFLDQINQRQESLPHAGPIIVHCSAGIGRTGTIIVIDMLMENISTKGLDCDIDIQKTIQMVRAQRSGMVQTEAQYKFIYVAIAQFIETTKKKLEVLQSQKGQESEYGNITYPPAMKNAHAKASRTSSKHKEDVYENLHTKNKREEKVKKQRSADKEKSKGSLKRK
Outline: as §1

## C=C/C(=C/C(=O)C[C@H](C)C[C@@H](C)CC[C@H](O)[C@H](C)C(=O)C[C@@H](O)[C@H](C)[C@@H](C)OC(=O)C[C@@H](O)C1=C(C)C(=O)OC1=O)CC [TTN, tautomycetin]
Cdc14A
  IC50: > 50 µM
SHP1
  IC50: 14.6 ± 1.1 µM
